In ChEMBL document CHEMBL4400579, “Antibacterial Strategy against H. pylori: Inhibition of the Radical SAM Enzyme MqnE in Menaquinone Biosynthesis” (ACS Med Chem Lett, 2019):
Calls of active or inactive are those of the source. The rule behind the calls is not given here.

Columns and labels:
Helicobacter pylori = experiment: Antibacterial activity against Helicobacter pylori 26695 ATCC 700392 measured after 72 hrs; type: functional, organism-based; details: 26695 ATCC 700392, 72 h
Procedure, shortened: (§1)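 Bacterial growth inhibition measured by 96-well plate liquid culture. IC50 values taken as reported for each organism.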

[1] = Antibacterial activity against Campylobacter jejuni ATCC 33560 AS-83-79 measured after 16.4 hrs; type: functional, Campylobacter jejuni subsp. jejuni; procedure, shortened: as §1
[2] = molecular target: T1, Aminodeoxyfutalosine synthase (Thermus thermophilus (strain HB8 / ATCC 27634 / DSM 579), UniProt Q5SK48); experiment: Inhibition of N-terminal His6-tagged Thermus thermophilus HB8 MqnE expressed in Escherichia coli BL21 (DE3) co-expressing [4Fe-4S]2+ cluster using 3-(1-carboxyvinyloxy)benzoic acid as substrate preincubated for 15 mins in presence of SAM and substrate followed by Ti(3+)citrate addition and measured by discontinuous HPLC analysis
T1 sequence (Q5SK48 whole entry): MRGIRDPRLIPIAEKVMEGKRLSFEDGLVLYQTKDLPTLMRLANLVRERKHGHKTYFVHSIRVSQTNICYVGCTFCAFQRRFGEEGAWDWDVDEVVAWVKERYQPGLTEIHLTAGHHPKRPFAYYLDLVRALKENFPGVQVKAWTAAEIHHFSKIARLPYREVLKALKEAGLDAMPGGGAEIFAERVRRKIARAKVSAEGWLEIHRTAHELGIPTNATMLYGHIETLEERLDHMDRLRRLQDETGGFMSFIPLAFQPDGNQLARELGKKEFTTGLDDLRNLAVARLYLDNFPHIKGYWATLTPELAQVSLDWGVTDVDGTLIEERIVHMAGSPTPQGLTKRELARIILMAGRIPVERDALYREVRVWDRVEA
Procedure, shortened: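 [4Fe-4S]2+-reconstituted T. thermophilus MqnE preincubated with a range of inhibitor concentrations plus excess SAM and substrate 1. Reaction started by reducing the enzyme with Ti(III) citrate. Aminofutalosine formation followed by discontinuous HPLC. Normalized relative initial rates plotted against inhibitor concentration to give IC50. Where IC50 fell within 5-fold of enzyme concentration, Ki fitted with the Morrison tight-binding equation.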

[3] = molecular target: T2, Aminodeoxyfutalosine synthase (Thermus thermophilus (strain HB8 / ATCC 27634 / DSM 579)) (UniProt Q5SK48); experiment: Reversible inhibition of N-terminal His6-tagged Thermus thermophilus HB8 MqnE expressed in Escherichia coli BL21 (DE3) co-expressing [4Fe-4S]2+ cluster assessed as restoration of enzyme activity at 2 mM using 3-(1-carboxyvinyloxy)benzoic acid as substrate preincubated for 1 hr in presence of SAM, substrate and Ti(3+)citrate followed by compound washout and subsequent addition of SAM, substrate and Ti(3+)citrate measured after 1 hr by HPLC analysis
T2 sequence (whole entry): T1 sequence (Q5SK48 whole entry)
Procedure, shortened: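 Reversibility test: MqnE preincubated with inhibitor for 1 h, inhibitor then removed by gel filtration, and enzyme activity compared for restoration.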

| IC50 (Helicobacter pylori) [nM] | IC50 [1] [µM] | Structure (SMILES) | IC50 [2] [µM] | Ki [2] [µM] | inhibition [3] |
| --- | --- | --- | --- | --- | --- |
| 260 | 1.9 | CN[C@@H]1[C@@H](O)[C@@H](O[C@@H]2[C@@H](O)[C@H](O[C@H]3O[C@H]([C@@H](C)N)CC[C@H]3N)[C@@H](N)C[C@H]2N)OC[C@]1(C)O [GENTAMICIN C2] |  |  |  |
| 16100 | 83.3 | Nc1ncnc2c1ncn2[C@@H]1O[C@H](CCC(Cc2cccc(C(=O)O)c2)C(=O)O)[C@@H](O)[C@H]1O (some centres not stated) | 839 |  |  |
| 12 | 1.4 | CCCCSC[C@H]1CN(Cc2c[nH]c3c(N)ncnc23)C[C@@H]1O |  |  |  |

| Structure (SMILES) | IC50 (Helicobacter pylori) [nM] | IC50 [1] [µM] | IC50 [2] [µM] | Ki [2] [µM] | inhibition [3] |
| --- | --- | --- | --- | --- | --- |
| C=C(Cc1cccc(C(=O)O)c1)C(=O)O | 1800 | 13.6 | 38.7 | 3.1 | Active |
